PfGluPho inh: PfG6PD (Plasmodium falciparum) enzyme inhibition. 350,000 compounds, 0.78% hits. AID 504690. PfGluPho enzyme, NADPH resazurin-diaphorase fluorescence. inhibition, % at 20 µM;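 active means inhibition reaching at least a set limit at 20 µM in the primary screen, cut at about 59% in these data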;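 further: 0% = DMSO wells with substrate and 100% = DMSO wells lacking glucose-6-phosphate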
Diaph act CS: activates diaphorase or chemically reduces, flagging diaphorase assay artifacts; Diaphorase/resazurin coupled assay, resorufin fluorescence, 16 min; stronger effect = higher value; 1 = vehicle wells, 0 = NADH-free wells; activation factor at 20 µM; 190,000 compounds, 0.005% hits;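 active means diaphorase activity raised at least twofold by the compound at 20 µM; inactive means activation factor below 2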
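Assay system: Purified diaphorase enzyme from Clostridium kluyveri | Amount: Enzyme 0.07 U/mL final | Dosing: Compound 20 µM once, DMSO 1% | Timing: 16 min reaction at room temperature | Detection: Fluorescence, excitation 544 nm and emission 590 nm | Evaluation: Higher resorufin formation from activation or reduction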
DTT redox prof: compounds producing H2O2 with reducing agent – biochemical, NIH compound library profiling, artefact control for MLSCN library redox annotation, primary screen | DTT-dependent redox cycling H2O2, phenol red/HRP absorbance; 100% = 100 µM peroxide control, 0% = buffer | activation, % at 10 µM | 200,000 compounds, 0.03% hits | AID 878;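 active means activation of at least 50% relative to the plate's high and low controls in the primary single-dose screen; inactive means activation below 50%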;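 further: compound incubated with DTT at 0.8 mM final as the reducing agent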
G6PDH counter: counter-screen for G6PDH assay hits: L. mesenteroides G6PDH inhibition; Purified L. mesenteroides G6PDH, diaphorase/resazurin coupled fluorescence, 45 min; inhibition, % at 5 µM; 200,000 compounds, 0.12% hits; AID 1020
L major viab: reduces viability of Leishmania major promastigotes; AID 1063; inhibition, % at 10 µM; 200,000 compounds, 9% hits; resazurin fluorescence viability;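 further: promastigotes grown with compound for 44 hours at 28 °C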
Diaph inh CS: inhibits diaphorase or chemically oxidizes, flagging diaphorase assay artifacts. diaphorase resazurin-to-resorufin fluorescence, NADH, 16 min; bacterial (C. kluyveri) enzyme, not human. inhibition, % at 20 µM. 190,000 compounds, 0.69% hits;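 active means primary screen inhibition at 20 µM above a set limit, cut at about 50% in these data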;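 further: plate controls were DMSO with full reaction for no effect and wells lacking NADH for full effect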
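System: Bacterial diaphorase enzyme (C. kluyveri) | Incubation: 16-min room-temperature incubation before reading | Benchmarks: No-NADH positive control and DMSO neutral control | Measured by: Resorufin fluorescence 544/590 nm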
Numbers without * were called inactive; · = no result given. The entries come from a sample that favours hits as a whole. Unless noted, no stated cut-off is given here; in the data, active means inhibition above about 50%; inactive means the rest.

SMILES | PfGluPho inh | Diaph act CS | DTT redox prof | G6PDH counter | L major viab | Diaph inh CS
CCCCN(NC(C)=O)c1nc(Cl)nc(NC(C)C)n1 | -6 | 0.9 | 0 | 4 | -2 | 8
N#CCCN(Cc1cccnc1)C(=O)c1sc2cc(F)ccc2c1Cl | -5 | 1 | 0 | 20 | 41 | 5
Cc1sc2ncnc(NCCCn3ccnc3)c2c1C | 8 | 1 | 3 | 0 | 55* | 4
CCn1c(C(=O)N2CCC(C(=O)NCc3ccc4c(c3)OCO4)CC2)cc2sccc21 | 28 | 0.8 | -2 | -28 | -4 | 21
CC(C)N(CC#CCC(O)(c1ccccc1)C1CCCC1)CCO (stereo not drawn) | 0 | 0.4 | 0 | 12 | 28 | 60*
O=C(CN1CCN(C(=O)C2COc3ccccc3O2)CC1)Nc1ccc(F)cc1 (stereo not drawn) | 16 | · | · | · | · | ·
CC(CN1CCOCC1)OC(=O)C(c1ccccc1)c1ccccc1 (stereo not drawn) | -11 | 0.9 | -2 | 1 | 6 | 14
CC(CN1CCCCC1)OC(=O)C(C)(c1ccccc1)c1ccccc1 (stereo not drawn) | -11 | 0.9 | 0 | 11 | 100* | 7
NC(=S)NN=Cc1nccc2c(C(F)(F)F)cccc12 | 17 | · | · | · | · | ·
Cc1cc(N2CCN(c3ccccc3)CC2)nc(-c2ccccc2O)n1 | 6 | 0.9 | 0 | 0 | 3 | 7
Cc1cc(Br)cc2c(C(=O)Nc3c(C)n(C)n(-c4ccccc4)c3=O)cc(-c3cccs3)nc12 | 1 | 0.7 | -1 | -65 | 69* | 29
O=C(CSc1ccc2nnc(-c3ccc(F)cc3)n2n1)N1CCCc2ccccc21 | -15 | 0.4 | 0 | -1 | 8 | 59*
CC(=O)Nc1ccc(S(=O)(=O)NC2C3(C)CCC(C3)C2(C)C)cc1 (stereo not drawn) | 7 | · | · | · | · | ·
COc1cc(OC)cc(C(=O)Nc2nnc(NC(=S)Nc3ccccc3)s2)c1 | -9 | 0.8 | 0 | -1 | 55* | 23
Cc1c(NC(=O)c2ccc(N3CCCC3)c([N+](=O)[O-])c2)cccc1-c1nc2ccccc2s1 | 3 | 0.9 | 0 | -6 | 71* | 7
COc1ccc(NS(=O)(=O)c2cccc(C(=O)NCC(c3ccco3)N3CCCC3)c2)cc1 (stereo not drawn) | 9 | · | · | · | · | ·
C=CCSc1nc(C)cc(C(=O)OCC)c1C#N | -11 | · | · | · | · | ·
Cc1ccnc(NC(=O)C2CCN(S(=O)(=O)c3ccc(C)c(C)c3)CC2)c1 | 1 | · | · | · | · | ·
O=C(NNc1ccccc1[N+](=O)[O-])Nc1ccccc1 | 21 | 0.8 | 2 | 0 | 0 | 22
CCOC(=O)C1CCN(S(=O)(=O)c2cc3c(cc2C)NC(=O)CO3)CC1 | -24 | · | · | · | · | ·
N=c1c2c(ncn1CCCO)Oc1ccc3ccccc3c1C2c1ccccc1 (stereo not drawn) | 0 | · | · | · | · | ·
CC(=O)Nc1cccc(-n2nnc(SCC(=O)N(C)c3ccccc3)n2)c1 | 9 | · | · | · | · | ·
CN(CCC#N)C(=O)COC(=O)c1ccc2c(c1)C(=O)N(C1CCCCC1)C2=O | 2 | · | · | · | · | ·
Cc1ccc(C)c(NC(=O)C(=O)NCc2ccccn2)c1 | -14 | 1 | -1 | -12 | 64* | 0
COc1nc(N2CCOCC2)nc(C)c1[N+](=O)[O-] | 0 | 0.9 | 0 | -4 | 62* | 11
SMILES | PfGluPho inh | Diaph act CS | DTT redox prof | G6PDH counter | L major viab | Diaph inh CS
CN(C)c1ccc(/C=N/N2CCN(Cc3ccccc3Cl)CC2)cc1 | 9 | · | · | · | · | ·
COc1cnn(-c2ccc(Br)cc2)c(=O)c1SCc1ccccc1 | 17 | 0.8 | 0 | -5 | 3 | 16
CC1CCCCC1NC(=O)NC(=O)CCl (stereo not drawn) | -19 | 1 | 0 | 9 | 98* | 4
Cc1c(NC(=O)C(C)OC(=O)c2ccc([N+](=O)[O-])s2)c(=O)n(-c2ccccc2)n1C (stereo not drawn) | 3 | 1 | 0 | 5 | 77* | 3
CCC(=C(c1ccc(OC)cc1)c1ccc(OC)cc1)c1cn(CC(O)CN(CCO)CCO)c2ccccc12 (stereo not drawn) | 10 | 0.8 | -1 | 0 | 69* | 21
COc1ccccc1NS(=O)(=O)c1cc(NC(=O)c2cccs2)ccc1N1CCCCC1 | -3 | 0.9 | 0 | 14 | 43 | 13
COc1ccc([N+](=O)[O-])cc1N(CC(O)CN1CCOCC1)S(=O)(=O)c1ccccc1 (stereo not drawn) | 3 | · | · | · | · | ·
Cc1cc(C(=O)NCCc2ccc(Cl)cc2)no1 | -2 | 1 | 0 | 16 | 0 | -2
O=C(Nc1ccc([N+](=O)[O-])cc1)c1cccc([N+](=O)[O-])c1 | 10 | · | · | · | · | ·
Nc1ncnc(N)c1NC(=O)c1cc(Cl)c(OCc2ccccc2)c(Cl)c1 | 2 | · | · | · | · | ·
CC(NC(=S)NCCCN1CCOCC1)C1CC2CCC1C2 (stereo not drawn) | -6 | 1.1 | 0 | 2 | 87* | -5
Cc1ccc(-n2c(=S)[nH]c3sc4c(c3c2=O)CCC4)cc1 | 8 | 0.5 | 0 | -7 | -5 | 53*
CC1CCN(c2c([N+](=O)[O-])nn(-c3ccc4c(c3)OCCO4)[n+]2[O-])CC1 | 35 | 0.9 | 0 | 14 | 34 | 13
CCSc1nnc(-c2ccc(C)cc2)c2ccccc12 | -16 | 0.9 | 0 | -23 | 14 | 11
FC(F)(F)c1ccccc1CN1CCN(C2CCCCCC2)CC1 | -5 | 0.8 | 0 | 12 | 97* | 18
CCN1CCN(S(=O)(=O)c2cccc3nsnc23)CC1 | -17 | 0.8 | 1 | 0 | -4 | 18
COc1ccc(OC)c(/C=C2\SC(=S)N(Cc3cccnc3)C2=O)c1 | 4 | 0.9 | 1 | -8 | 82* | 8
Cc1nn(-c2ccccc2)c2sc(C(=O)OC3CCOC3=O)cc12 (stereo not drawn) | 5 | 0.8 | 1 | -49 | -7 | 21
Cc1ccc(C)c(OCCCN2CCCC2)c1 | -9 | 0.8 | 0 | -12 | 98* | 20
COc1ccc([N+](=O)[O-])cc1N(CC(O)CN1CCCCC1)S(=O)(=O)c1ccc(C)cc1 (stereo not drawn) | -18 | · | 1 | 3 | 56* | ·
OCC1(CCCc2ccccc2)CCN(Cc2cnc(N3CCOCC3)s2)CC1 | -2 | 0.9 | -1 | 7 | 79* | 10
Cc1ccc(C)c(C(=O)COC(=O)C2CCN(c3ccc(C(F)(F)F)cn3)CC2)c1 | 2 | · | · | · | · | ·
Oc1c(C(c2ccc(Cl)cc2)N2CCCC2)cc(Cl)c2cccnc12 (stereo not drawn) | 4 | 1 | -2 | 6 | 96* | 4
Cc1ccccc1Nc1nc(-c2cccnc2)nc2ccccc12 | -3 | 0.6 | 0 | 12 | 78* | 40
